What was measured:
[1] = test system: Mus musculus; experiment: Antinociceptive activity against acetic acid-induced writhing in NMRI mouse assessed as number of stretches at 0.01 mg/kg, ip by writhing test; assay type: functional; settings: route intraperitoneal
Procedure, shortened: (§1)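 Groups of 8 male NMRI mice (20–24 g). Compound or reference given ip in saline (10 mL/kg) 15 min before ip 0.6% aqueous acetic acid (10 mL/kg). Stretches (back arching, pelvic rotation, hind-limb extension) counted over 10 min, beginning 10 min after acid. ANOVA + Fisher PLSD versus control.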

[2] = test system: Mus musculus; experiment: Antinociceptive activity against acetic acid-induced writhing in NMRI mouse assessed as number of stretches at 0.1 mg/kg, ip by writhing test; assay type: functional; settings: route intraperitoneal; procedure, shortened: as §1
[3] = test system: Mus musculus; experiment: Antinociceptive activity against acetic acid-induced writhing in NMRI mouse assessed as number of stretches at 1 mg/kg, ip by writhing test; assay type: functional; settings: route intraperitoneal; procedure, shortened: as §1
[4] = test system: Mus musculus; experiment: Antinociceptive activity against acetic acid-induced writhing in NMRI mouse assessed as number of stretches at 30 mg/kg, ip by writhing test; assay type: functional; settings: route intraperitoneal; procedure, shortened: as §1
[5] = target: 5-hydroxytryptamine receptor 4 (Cavia porcellus, UniProt O70528); experiment: Displacement of [3H]GR-113808 from 5HT4 receptor in guinea pig striatum membrane; assay type: cell membranes
Procedure, shortened: (§2)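 Guinea pig membranes (15 µg protein/mL) incubated 30 min at 37 °C with 0.6 nM [3H]GR113808 in 50 mM HEPES, pH 7.4, with fixed test concentrations. Nonspecific binding defined with 10 µM serotonin.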

[6] = target: T1, 5-hydroxytryptamine receptor 3A (Homo sapiens, UniProt P46098); experiment: Displacement of [3H]granisetron form 5HT3 receptor in hybrid […] cells; assay type: cell-based
T1 sequence (P46098 whole entry): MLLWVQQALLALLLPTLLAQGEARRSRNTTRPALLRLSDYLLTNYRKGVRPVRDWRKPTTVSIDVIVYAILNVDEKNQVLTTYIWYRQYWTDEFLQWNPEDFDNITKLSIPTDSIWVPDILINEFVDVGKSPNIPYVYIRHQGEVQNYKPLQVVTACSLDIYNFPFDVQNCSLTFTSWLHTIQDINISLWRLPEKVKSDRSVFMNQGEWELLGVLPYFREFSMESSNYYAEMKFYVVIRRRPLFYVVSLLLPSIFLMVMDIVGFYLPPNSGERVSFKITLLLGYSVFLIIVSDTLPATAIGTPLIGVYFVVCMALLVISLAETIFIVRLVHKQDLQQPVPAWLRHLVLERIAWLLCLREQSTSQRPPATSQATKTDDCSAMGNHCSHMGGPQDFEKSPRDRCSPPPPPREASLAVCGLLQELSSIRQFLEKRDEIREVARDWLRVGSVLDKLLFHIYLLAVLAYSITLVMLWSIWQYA
Procedure, shortened: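 NG108-15 cell membranes (0.5 mg protein/mL) incubated 60 min at 25 °C with 1 nM [3H]granisetron in 50 mM Tris-HCl, pH 7.4, plus 25 mM NaCl. Percent inhibition measured at 10^-6 and 10^-7 M; for some compounds Ki calculated from 8–10-point inhibition curves (Ki ± SEM).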

[7] = test system: Mus musculus; experiment: Acute toxicity in NMRI mouse assessed as behavioral changes at 5 mg/kg, ip by CNS activity test; assay type: organism-based, Central nervous system; parameters: dose 5 mg/kg, route intraperitoneal; settings: in vivo
Procedure, shortened: (§3)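 Male NMRI mice (20–24 g) given ip drug in saline (10 mL/kg), groups of 4. Behavioural and neurological changes scored against controls by a standardized observation technique at 30 min, 3 h and 24 h post-dose. Approximate LD50 derived from deaths counted at 24 h.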

[8] = target: 5-hydroxytryptamine receptor 4 (Cavia porcellus) (UniProt O70528); experiment: Displacement of [3H]GR-113808 from 5HT4 receptor in guinea pig striatum membrane at 10 nM; assay type: cell membranes; procedure, shortened: as §2
[9] = target: T2, 5-hydroxytryptamine receptor 1A (Homo sapiens, UniProt P08908); experiment: Displacement of [3H]8OH-DPAT from human recombinant 5HT1A receptor
T2 sequence (P08908 whole entry): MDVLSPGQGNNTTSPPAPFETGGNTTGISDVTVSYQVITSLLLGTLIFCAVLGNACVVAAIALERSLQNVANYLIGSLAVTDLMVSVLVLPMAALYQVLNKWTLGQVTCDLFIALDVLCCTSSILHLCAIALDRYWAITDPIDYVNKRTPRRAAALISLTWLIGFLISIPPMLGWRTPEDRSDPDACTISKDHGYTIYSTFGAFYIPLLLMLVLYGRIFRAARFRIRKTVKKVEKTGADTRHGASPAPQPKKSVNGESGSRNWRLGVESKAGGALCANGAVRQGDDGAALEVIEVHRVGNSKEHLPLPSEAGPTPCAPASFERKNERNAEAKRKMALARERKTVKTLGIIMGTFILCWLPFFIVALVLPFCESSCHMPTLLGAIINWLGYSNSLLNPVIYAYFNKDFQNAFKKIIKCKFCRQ

[10] = target: 5-hydroxytryptamine receptor 2A (Homo sapiens, UniProt P28223); experiment: Displacement of [3H]ketanserin form human recombinant 5HT2A receptor
[11] = target: 5-hydroxytryptamine receptor 2B (Homo sapiens, UniProt P41595); experiment: Displacement of [3H]mesulergine from human recombinant 5HT2B receptor
[12] = target: T3, 5-hydroxytryptamine receptor 2C (Homo sapiens, UniProt P28335); experiment: Displacement of [3H]mesulergine from human recombinant 5HT2C receptor
T3 sequence (P28335 whole entry): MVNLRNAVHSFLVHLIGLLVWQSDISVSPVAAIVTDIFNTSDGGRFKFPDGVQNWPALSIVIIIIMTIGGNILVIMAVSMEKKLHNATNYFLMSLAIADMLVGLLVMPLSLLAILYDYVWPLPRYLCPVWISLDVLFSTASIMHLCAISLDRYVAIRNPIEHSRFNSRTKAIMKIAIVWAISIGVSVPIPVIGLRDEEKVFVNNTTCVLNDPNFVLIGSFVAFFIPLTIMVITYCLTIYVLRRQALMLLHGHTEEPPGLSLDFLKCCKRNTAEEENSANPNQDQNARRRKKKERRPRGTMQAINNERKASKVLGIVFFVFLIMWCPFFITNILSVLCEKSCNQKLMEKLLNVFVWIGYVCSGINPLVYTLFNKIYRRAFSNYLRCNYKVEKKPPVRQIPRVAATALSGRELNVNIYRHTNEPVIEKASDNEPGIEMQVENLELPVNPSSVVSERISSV

[13] = target: T1, 5-hydroxytryptamine receptor 3A; experiment: Displacement of [3H]granisetron from human recombinant 5HT3 receptor
[14] = target: 5-hydroxytryptamine receptor 6 (Homo sapiens, UniProt P50406); experiment: Displacement of [3H]LSD form human recombinant 5HT6 receptor
Procedure, shortened: (§4)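 Membranes from sf9 cells expressing human 5-HT6 (14 µg/mL) or 5-HT7 (38 µg/mL) incubated 90 min at 27 °C with 2 nM [3H]LSD in 50 mM Tris-HCl containing 10 mM MgSO4 and 0.5 mM EDTA. Nonspecific binding defined with clozapine (10 and 250 µM).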

[15] = target: 5-hydroxytryptamine receptor 7 (Homo sapiens, UniProt P34969); experiment: Displacement of [3H]LSD form human recombinant 5HT7 receptor; procedure, shortened: as §4
[16] = target: 5-hydroxytryptamine receptor 4 (Cavia porcellus) (UniProt O70528); experiment: Displacement of [3H]GR-113808 from 5HT4 receptor in guinea pig striatum membrane at 1 uM; assay type: cell membranes; procedure, shortened: as §2
[17] = target: T1, 5-hydroxytryptamine receptor 3A; experiment: Binding affinity at 5HT3 receptor
[18] = target: 5-hydroxytryptamine receptor 4 (Homo sapiens, UniProt Q13639); experiment: Binding affinity at 5HT4 receptor
[19] = test system: Mus musculus; experiment: Analgesic activity in NMRI mouse assessed as reaction time taken to lick fore paw at 8 mg/kg, ip after 15 mins of administration by hot plate test; assay type: functional; settings: route intraperitoneal
Procedure, shortened: (§5)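 Hot plate at 55 °C, male NMRI mice (20–24 g), groups of 10. Drug given ip in saline (10 mL/kg). Baseline latency to forepaw licking taken twice before dosing, and mice had to respond within 4–12 s. Latency read at 15 and 30 min after injection, with a 30 s cutoff. Data as mean ± SEM, ANOVA plus Fisher PLSD.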

[20] = test system: Mus musculus; experiment: Analgesic activity in NMRI mouse assessed as reaction time taken to lick fore paw at 8 mg/kg, ip after 30 mins of administration by hot plate test; assay type: functional; settings: route intraperitoneal; procedure, shortened: as §5
[21] = test system: Mus musculus; experiment: Acute toxicity in NMRI mouse assessed as behavioral changes at 25 mg/kg, ip by CNS activity test; assay type: organism-based, Central nervous system; parameters: dose 25 mg/kg, route intraperitoneal; settings: in vivo; procedure, shortened: as §3
[22] = test system: Mus musculus; experiment: Antinociceptive activity against acetic acid-induced writhing in NMRI mouse assessed as number of stretches at 5 mg/kg, ip by writhing test; assay type: functional; settings: route intraperitoneal; procedure, shortened: as §1
[23] = test system: Mus musculus; experiment: Inhibition of scopolamine-induced immediate working memory deficit in NMRI mouse at 1 mg/kg, ip by Y-maze test relative to control; assay type: functional; parameters: scale not given: the % may be the effect or the level left; settings: route intraperitoneal
Procedure, shortened: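 Spontaneous alternation in male NMRI mice. Scopolamine 1 mg/kg ip in saline induces the working-memory deficit; groups are saline+saline, saline+scopolamine, drug+saline and drug+scopolamine. Alternation % = actual alternations/(total arm entries − 2) × 100. ANOVA plus Fisher PLSD, p<0.05.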

Chain of 5-hydroxytryptamine receptor 4 (Cavia porcellus) (O70528 whole entry): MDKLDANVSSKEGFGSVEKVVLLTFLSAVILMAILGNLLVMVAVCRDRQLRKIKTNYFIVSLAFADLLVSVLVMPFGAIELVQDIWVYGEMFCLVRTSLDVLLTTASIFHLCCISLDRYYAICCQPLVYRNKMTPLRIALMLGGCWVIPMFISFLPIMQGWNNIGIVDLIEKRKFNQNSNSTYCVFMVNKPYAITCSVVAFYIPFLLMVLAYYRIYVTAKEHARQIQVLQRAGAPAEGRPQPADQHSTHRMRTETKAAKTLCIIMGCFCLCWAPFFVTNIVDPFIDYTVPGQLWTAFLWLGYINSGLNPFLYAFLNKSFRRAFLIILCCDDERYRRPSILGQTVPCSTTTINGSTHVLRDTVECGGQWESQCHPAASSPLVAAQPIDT
Chain of 5-hydroxytryptamine receptor 4 (Cavia porcellus, UniProt O70528) (O70528 whole entry): as above
Chain of 5-hydroxytryptamine receptor 2A (P28223 whole entry): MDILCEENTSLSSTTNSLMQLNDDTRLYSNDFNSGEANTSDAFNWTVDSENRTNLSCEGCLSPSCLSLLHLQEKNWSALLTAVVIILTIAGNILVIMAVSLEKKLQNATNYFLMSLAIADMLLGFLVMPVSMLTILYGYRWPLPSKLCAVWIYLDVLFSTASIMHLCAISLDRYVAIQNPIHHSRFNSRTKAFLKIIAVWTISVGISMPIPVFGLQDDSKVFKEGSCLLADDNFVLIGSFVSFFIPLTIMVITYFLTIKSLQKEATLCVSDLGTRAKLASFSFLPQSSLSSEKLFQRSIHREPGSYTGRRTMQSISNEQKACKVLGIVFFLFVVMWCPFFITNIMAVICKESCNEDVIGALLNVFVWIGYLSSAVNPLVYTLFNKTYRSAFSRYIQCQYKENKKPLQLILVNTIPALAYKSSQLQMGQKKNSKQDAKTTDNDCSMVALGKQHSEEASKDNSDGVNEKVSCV
Chain of 5-hydroxytryptamine receptor 4 (Homo sapiens, UniProt Q13639) (Q13639 whole entry): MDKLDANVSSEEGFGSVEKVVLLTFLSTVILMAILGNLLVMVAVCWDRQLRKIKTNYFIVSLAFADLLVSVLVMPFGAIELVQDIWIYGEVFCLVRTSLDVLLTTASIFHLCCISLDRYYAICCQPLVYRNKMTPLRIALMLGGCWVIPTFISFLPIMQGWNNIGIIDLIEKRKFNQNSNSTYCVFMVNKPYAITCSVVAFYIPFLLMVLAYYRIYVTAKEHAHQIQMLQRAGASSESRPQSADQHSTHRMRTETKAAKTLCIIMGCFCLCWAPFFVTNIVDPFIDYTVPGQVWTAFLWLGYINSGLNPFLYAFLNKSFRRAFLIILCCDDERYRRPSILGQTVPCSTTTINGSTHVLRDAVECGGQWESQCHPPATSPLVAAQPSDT
Chain of 5-hydroxytryptamine receptor 6 (P50406 whole entry): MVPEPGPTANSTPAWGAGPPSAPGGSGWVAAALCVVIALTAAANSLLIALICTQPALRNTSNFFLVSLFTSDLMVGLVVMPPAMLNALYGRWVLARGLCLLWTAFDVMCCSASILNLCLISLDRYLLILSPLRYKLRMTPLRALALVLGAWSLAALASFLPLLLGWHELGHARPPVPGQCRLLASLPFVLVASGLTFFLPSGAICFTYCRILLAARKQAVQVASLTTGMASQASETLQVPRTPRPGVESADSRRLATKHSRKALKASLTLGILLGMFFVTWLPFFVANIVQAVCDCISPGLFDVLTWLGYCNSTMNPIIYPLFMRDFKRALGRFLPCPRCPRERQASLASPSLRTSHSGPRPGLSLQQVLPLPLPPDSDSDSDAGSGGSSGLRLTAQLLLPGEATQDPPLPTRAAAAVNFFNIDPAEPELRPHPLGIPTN
Chain of 5-hydroxytryptamine receptor 2B (P41595 whole entry): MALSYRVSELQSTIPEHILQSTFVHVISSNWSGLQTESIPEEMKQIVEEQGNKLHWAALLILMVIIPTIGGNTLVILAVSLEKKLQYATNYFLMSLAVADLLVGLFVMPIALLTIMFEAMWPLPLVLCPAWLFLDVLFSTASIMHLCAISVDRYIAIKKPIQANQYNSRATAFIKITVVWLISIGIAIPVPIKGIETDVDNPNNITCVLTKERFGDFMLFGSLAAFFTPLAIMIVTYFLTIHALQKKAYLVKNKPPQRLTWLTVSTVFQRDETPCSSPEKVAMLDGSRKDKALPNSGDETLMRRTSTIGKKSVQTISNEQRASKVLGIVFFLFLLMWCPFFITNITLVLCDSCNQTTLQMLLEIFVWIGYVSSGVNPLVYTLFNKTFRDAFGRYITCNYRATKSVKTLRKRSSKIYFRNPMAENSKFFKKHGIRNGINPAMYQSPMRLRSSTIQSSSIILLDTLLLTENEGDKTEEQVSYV
Chain of 5-hydroxytryptamine receptor 7 (P34969 whole entry): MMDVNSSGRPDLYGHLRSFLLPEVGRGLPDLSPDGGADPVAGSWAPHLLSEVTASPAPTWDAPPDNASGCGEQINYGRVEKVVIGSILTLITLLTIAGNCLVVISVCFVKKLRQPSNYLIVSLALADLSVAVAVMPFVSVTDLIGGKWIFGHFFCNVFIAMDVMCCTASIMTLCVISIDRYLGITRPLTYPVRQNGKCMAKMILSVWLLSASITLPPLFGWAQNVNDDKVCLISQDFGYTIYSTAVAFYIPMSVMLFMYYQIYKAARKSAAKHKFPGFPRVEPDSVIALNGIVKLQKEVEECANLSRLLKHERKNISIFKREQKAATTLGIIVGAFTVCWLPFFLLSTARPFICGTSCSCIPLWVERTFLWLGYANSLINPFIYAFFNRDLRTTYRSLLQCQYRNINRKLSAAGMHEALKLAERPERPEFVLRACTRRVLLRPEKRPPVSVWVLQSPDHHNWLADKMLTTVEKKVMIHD

COc1[nH]c2ccc(F)cc2c1C(=O)OCC1CCN(CCNS(C)(=O)=O)CC1
Activity [1]: 19.1
Activity [2]: 13.2
Activity [3]: 12.9

CC(=O)Oc1ccccc1C(=O)O [ASPIRIN]
Activity [4]: 8.3

c1ccc(CN2CCN(c3nc4ccsc4n4cccc34)CC2)cc1
IC50 [5]: > 10 µM
IC50 [6]: 1.41 nM

OCCN1CCN(CCCN2c3ccccc3Sc3ccc(Cl)cc32)CC1 [PERPHENAZINE]
Activity [7]: Toxic

CCN1CCC(COc2nc3ccsc3n3cccc23)CC1
inhibition [8]: 42%
Ki [5]: 19.1 nM
IC50 [9]: > 100 µM
IC50 [10]: 8.13 µM
IC50 [11]: 9.77 nM
IC50 [12]: 5.62 µM
IC50 [13]: > 1000 nM
IC50 [14]: > 10 µM
IC50 [15]: > 1000 nM
inhibition [16]: 84%

Cn1cc(C(=O)OCC2CCN(CCNS(C)(=O)=O)CC2)c2ccccc21
Activity [1]: 21.1
Activity [2]: 14.8
Activity [3]: 14.3
Ki [17]: > 10 µM
Ki [18]: 0.158 nM

CN1CC[C@]23c4c5ccc(O)c4O[C@H]2[C@@H](O)C=C[C@H]3[C@H]1C5 [MORPHINE]
Time [19]: 30 s
Time [20]: 26 s

COC(=O)C(c1ccccc1)C1CCCCN1 (configuration not stated) [METHYLPHENIDATE]
Activity [21]: Toxic

CN1C(C(=O)Nc2ccccn2)=C(O)c2ccccc2S1(=O)=O [PIROXICAM]
Activity [22]: 2.2

COC(=O)C1=CCCN(C)C1 [ARECOLINE]
Activity [23]: 64%

From ChEMBL document CHEMBL1153939, “Novel antagonists of serotonin-4 receptors: synthesis and biological evaluation of pyrrolothienopyrazines” (Bioorg Med Chem, 2009)
